Our source for the GI50 values is ChEMBL document CHEMBL1145949, “Constrained derivatives of stylostatin 1. 1. Synthesis and biological evaluation as potential anticancer agents” (2003).

Assay [1] in a line: Growth inhibition effect against NSCL A-549 cells. It is filed as functional, Homo sapiens. The gist of the method: (§1)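 SRB colorimetric growth assay. Cells seeded at 5 × 10^3 per well in RPMI, attached 18 h in drug-free medium, then sample added (dissolved in DMSO/H₂O 3:7) for 48-72 h. Fixed with cold 50% TCA, 60 min, 4 °C; stained with 0.4% SRB in 1% acetic acid, 10 min RT; bound dye solubilized in Tris, OD 490 nm. GI50 from 100 × [(T − T0)/(C − T0)] = 50.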

Assay [2] in a line: Growth inhibition effect against pancreas PANC-1 cells. It is filed as functional, Homo sapiens. In short, it runs like this: as §1
Another assay has as its system K562. The assay is described as follows: Growth inhibition effect against leukemia […] cells. It is filed as functional, Homo sapiens. In short, it runs like this:
as §1

Assay [3] is described as follows: Growth inhibition effect against colon LOVO-DOX cells. Type of assay: functional, Homo sapiens. In short, it runs like this:
as §1

Assay [4] can be described thus: Growth inhibition effect against ovarian tumor IGROV-ET cells. Type of assay: functional, Homo sapiens. The gist of the method: as §1
The nature of assay [5]: Growth inhibition effect against ovarian tumor SK-BR-3 cells. It is filed as functional, Homo sapiens. The gist of the method:
as §1

Assay [6] in a line: Growth inhibition effect against […] HT-29 cells. It is filed as functional, Homo sapiens. In short, it runs like this: as §1
Assay [7] can be described thus: Growth inhibition effect against melanoma MEL-28 cells. It is filed as functional, Homo sapiens. The gist of the method:
as §1

The nature of assay [8]: Growth inhibition effect against prostate tumor DU-145 cells. It is filed as functional, Homo sapiens. In short, it runs like this: as §1
Assay [9] can be described thus: Growth inhibition effect against prostate tumor IGROV cells. Type of assay: functional, Homo sapiens. In short, it runs like this: as §1
The nature of assay [10]: Growth inhibition effect against prostate tumor LN-caP cells. It is filed as functional, Homo sapiens. The gist of the method: as §1
A short description of assay [11]: Growth inhibition effect against prostate tumor SKOV-3 cells. Type of assay: functional, Homo sapiens, SK-OV-3. In short, it runs like this:
as §1

The nature of assay [12]: Growth inhibition effect against colon LOVO cells. It is filed as functional, Homo sapiens. In short, it runs like this:
as §1

The term GI50 denotes the concentration at which growth is held to half of that of the control. The low end stands for greater sensitivity of the cells, the high end for lower sensitivity of the cells. Take `CC[C@H](C)[C@@H]1NC(=O)[C@H](C)NC(=O)[C@H](CC(C)C)N2C[C@@H](O)[C@@H](O)[C@H](NC(=O)[C@H](CC(N)=O)NC(=O)[C@H](Cc3ccccc3)NC(=O)[C@@H]3CCCN3C1=O)C2=O`: the GI50 is 5.2 µM in assay [1] (Homo sapiens, A549); 5.1 µM in [2] (Homo sapiens, PANC-1); 3.59 µM in the assay on K562 (Homo sapiens, K562); 8.84 µM in assay [3] (Homo sapiens, LOVO-DOX); 4.97 µM in assay [4] (Homo sapiens, IGROV-ET); 3.86 µM in assay [5] (Homo sapiens, SK-BR-3). For the same compound, the GI50 in assay [6] (Homo sapiens, HT-29) was 9.31 µM; in [7] (Homo sapiens, SK-MEL-28), 6.69 µM; in assay [8] (Homo sapiens, DU-145), 10.6 µM; in [9] (Homo sapiens, IGROV), 3.33 µM; in assay [10] (Homo sapiens, LNCaP), 3490 nM; in [11] (Homo sapiens, SK-OV-3), 4.99 µM. In assay [12] (Homo sapiens, LoVo), halving of growth (GI50) required 8.83 µM.
Regarding `CC[C@H](C)[C@@H]1NC(=O)[C@H](C)NC(=O)[C@H](CC(C)C)NC(=O)[C@H](CO)NC(=O)[C@H](CC(N)=O)NC(=O)[C@H](Cc2ccccc2)NC(=O)[C@@H]2CCCN2C1=O` (stereo in doubt) [STYLOSTATIN 1], the GI50 in [1] (Homo sapiens, A549) turned out to be 3.46 µM; in assay [2] (Homo sapiens, PANC-1), 5.03 µM; in the assay with K562 (Homo sapiens, K562), 1.94 µM; in [3] (Homo sapiens, LOVO-DOX), 6.77 µM; in [4] (Homo sapiens, IGROV-ET), 3.3 µM; in assay [5] (Homo sapiens, SK-BR-3), 4.39 µM. Also, the GI50 came out at 6.85 µM in [6] (Homo sapiens, HT-29); 3.06 µM in assay [7] (Homo sapiens, SK-MEL-28); 3.55 µM in assay [8]; 2.58 µM in [9] (Homo sapiens, IGROV); 2600 nM in [10] (Homo sapiens, LNCaP); 304 µM in assay [11]. This compound came in with a GI50 in [12] of 4.55 µM.
With `CC[C@H](C)[C@@H]1NC(=O)[C@H](C)NC(=O)[C@H](CC(C)C)NC(=O)[C@H](CO)NC(=O)[C@H](CC(N)=O)NC(=O)[C@H](Cc2ccccc2)NC(=O)[C@@H]2CCCN2C1=O` (stereo in doubt; 2) [STYLOSTATIN 1], the GI50 in assay [1] was found to be 4.28 µM; in assay [2], 4.97 µM; with K562, 3.42 µM; in assay [3] it was 8.52 µM; in [4], 4.29 µM; in assay [5] it was 4.16 µM. Besides, the GI50 in assay [6] turned out to be 7.13 µM; in assay [7], 4.64 µM; in [8], 8.44 µM; in [9], 3.35 µM; in assay [10], 2440 nM; in assay [11] it was 3.77 µM. The same compound had a GI50 in [12] of 11.5 µM.
